Reference: ChEMBL document CHEMBL1799922, “Synthesis and antimycobacterial activity of prodrugs of indeno[2,1-c]quinoline derivatives” (Eur J Med Chem, 2011)
≈ marks a conversion by molar mass, not a printed value.

system: Mycobacterium tuberculosis; test: Antimicrobial activity against Mycobacterium tuberculosis H37Rv ATCC 27294 after 16 to 24 hrs by microplate alamar blue assay; type: functional; conditions: not given
In short: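 M. tuberculosis H37Rv inoculum 2×10^5 cfu/mL (100 µL) added to twofold dilutions in Middlebrook 7H12 medium; final test range 128 µM to 0.5 µM from 12.8 mM DMSO stocks. Incubated 37 °C; day 7 Tween 80 plus Alamar Blue added, further 16-24 h at 37 °C. Fluorescence ex 530/em 590 nm; MIC = lowest concentration giving >90% fluorescence reduction versus replicate bacteria-only controls. Rifampin, isoniazid controls.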

Structure (SMILES)	MIC [µg/mL]
CC(=O)O/N=C1\c2ccccc2-c2c1c(-n1ccnc1)nc1ccc(Br)cc21	< 0.2
CCCCCCCCCC(=O)O/N=C1\c2ccccc2-c2c1c(-n1ccnc1)nc1ccc(Br)cc21	3 (≈ 5.5 µM)
CC(C)(C)OC(=O)NC(Cc1cccc(F)c1)C(=O)O/N=C1\c2ccccc2-c2c1c(N1CCN(c3ccccn3)CC1)nc1ccc(Br)cc21 (stereo unspecified)	2.98 (≈ 3.96 µM)
CC(C)(C)OC(=O)NCC(=O)O/N=C1\c2ccccc2-c2c1c(N1CCN(c3ccccn3)CC1)nc1ccc(Br)cc21	1.55 (≈ 2.41 µM)

system: not listed separately; test: Cytotoxicity against human U937 cells assessed as cell viability at 1.25 ug/ml after 72 hrs by MTT assay; type: cell-based, U-937; conditions: read-out: Activity
In short: (§1)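 U937 human monocytic cells plated at 1 × 10^5 cells/mL and allowed to adhere for 1 h at 37 °C in 5% CO2. Non-adherent cells were washed off with RPMI 1640. Adherent cells were exposed to compound in triplicate, with medium alone as the live control and 3% Tween 20 as the dead control. MTT (5 mg/mL in PBS) was then added for 3 h at 37 °C. Formazan was dissolved in 0.4 M HCl/isopropanol and absorbance read at 600 nm. Results are expressed as % cell viability.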

Structure (SMILES)	viability at 72 h, 1.25 ug/ml [%]
CC(=O)O/N=C1\c2ccccc2-c2c1c(-n1ccnc1)nc1ccc(Br)cc21	87
CCCCCCCCCC(=O)O/N=C1\c2ccccc2-c2c1c(-n1ccnc1)nc1ccc(Br)cc21	100
CC(C)(C)OC(=O)NC(Cc1cccc(F)c1)C(=O)O/N=C1\c2ccccc2-c2c1c(N1CCN(c3ccccn3)CC1)nc1ccc(Br)cc21 (stereo unspecified)	92
CC(C)(C)OC(=O)NCC(=O)O/N=C1\c2ccccc2-c2c1c(N1CCN(c3ccccn3)CC1)nc1ccc(Br)cc21	87

system: not listed separately; test: Cytotoxicity against human U937 cells assessed as cell viability at 5 ug/ml after 72 hrs by MTT assay; type: cell-based, U-937; conditions: read-out: Activity; in short: as §1

Structure (SMILES)	viability at 72 h, 5 ug/ml [%]
CC(=O)O/N=C1\c2ccccc2-c2c1c(-n1ccnc1)nc1ccc(Br)cc21	78
CC(C)(C)OC(=O)NC(Cc1cccc(F)c1)C(=O)O/N=C1\c2ccccc2-c2c1c(N1CCN(c3ccccn3)CC1)nc1ccc(Br)cc21 (stereo unspecified)	90
CC(C)(C)OC(=O)NCC(=O)O/N=C1\c2ccccc2-c2c1c(N1CCN(c3ccccn3)CC1)nc1ccc(Br)cc21	82

system: not listed separately; test: Cytotoxicity against human U937 cells assessed as cell viability at 10 ug/ml after 72 hrs by MTT assay; type: cell-based, U-937; conditions: read-out: Activity; in short: as §1

Structure (SMILES)	viability at 72 h, 10 ug/ml [%]
CC(=O)O/N=C1\c2ccccc2-c2c1c(-n1ccnc1)nc1ccc(Br)cc21	59
CCCCCCCCCC(=O)O/N=C1\c2ccccc2-c2c1c(-n1ccnc1)nc1ccc(Br)cc21	81
CC(C)(C)OC(=O)NC(Cc1cccc(F)c1)C(=O)O/N=C1\c2ccccc2-c2c1c(N1CCN(c3ccccn3)CC1)nc1ccc(Br)cc21 (stereo unspecified)	79
CC(C)(C)OC(=O)NCC(=O)O/N=C1\c2ccccc2-c2c1c(N1CCN(c3ccccn3)CC1)nc1ccc(Br)cc21	63

system: not listed separately; test: Cytotoxicity against human U937 cells assessed as cell viability at 20 ug/ml after 72 hrs by MTT assay; type: cell-based, U-937; conditions: read-out: Activity; in short: as §1

Structure (SMILES)	viability at 72 h, 20 ug/ml [%]
CC(=O)O/N=C1\c2ccccc2-c2c1c(-n1ccnc1)nc1ccc(Br)cc21	42
CC(C)(C)OC(=O)NC(Cc1cccc(F)c1)C(=O)O/N=C1\c2ccccc2-c2c1c(N1CCN(c3ccccn3)CC1)nc1ccc(Br)cc21 (stereo unspecified)	84
CC(C)(C)OC(=O)NCC(=O)O/N=C1\c2ccccc2-c2c1c(N1CCN(c3ccccn3)CC1)nc1ccc(Br)cc21	49

system: Serum; test: Stability of the compound in 80% human blood serum assessed as hydrolysis to 2-bromo-6-(1H-imidazol-1-yl)-7H-indeno[2,1-c]quinolin-7-one oxime at 1 mg after 24 hrs at 37 degC by LC-MS analysis; type: ADME, cell-free; design: scale not given: the % may be the effect or the level left; conditions: not given
In short: (§2)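 Enzymatic hydrolysis: 1 mg prodrug dissolved in 1 mL ethanol, then 200 µL preheated human blood serum diluted to 80% with 0.16 M phosphate buffer (pH 7.4) was added. Samples were kept at 37 °C (24 h) and centrifuged 10 min at 10,000 rpm. Remaining prodrug in the supernatant was monitored by TLC and LC-MS. t1/2 is the time to 50% hydrolysis.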

Structure (SMILES)	Activity [%]
CC(=O)O/N=C1\c2ccccc2-c2c1c(-n1ccnc1)nc1ccc(Br)cc21	94
CCCCCCCCCC(=O)O/N=C1\c2ccccc2-c2c1c(-n1ccnc1)nc1ccc(Br)cc21	90
CC(C)(C)OC(=O)NC(Cc1cccc(F)c1)C(=O)O/N=C1\c2ccccc2-c2c1c(N1CCN(c3ccccn3)CC1)nc1ccc(Br)cc21 (stereo unspecified)	95
CC(C)(C)OC(=O)NCC(=O)O/N=C1\c2ccccc2-c2c1c(N1CCN(c3ccccn3)CC1)nc1ccc(Br)cc21	95

system: not listed separately; test: Stability of the compound in 10% aqueous ammonia buffer at pH 8 assessed as hydrolysis to 2-bromo-6-(1H-imidazol-1-yl)-7H-indeno[2,1-c]quinolin-7-one oxime at 1 mg at 37 degC by LC-MS analysis; type: physicochemical; design: scale not given: the % may be the effect or the level left; conditions: not given
In short: (§3)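 Chemical hydrolysis: 1 mg prodrug dissolved in 1 mL of 10% aqueous ammonia in methanol (pH 8) and held in a thermostatted water bath at 37 °C, up to 24 h. Conversion to the parent oxime was followed by TLC and LC-MS. t1/2 is the time to 50% hydrolysis.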

Structure (SMILES)	Activity [%]
CC(=O)O/N=C1\c2ccccc2-c2c1c(-n1ccnc1)nc1ccc(Br)cc21	95
CCCCCCCCCC(=O)O/N=C1\c2ccccc2-c2c1c(-n1ccnc1)nc1ccc(Br)cc21	90
CC(C)(C)OC(=O)NC(Cc1cccc(F)c1)C(=O)O/N=C1\c2ccccc2-c2c1c(N1CCN(c3ccccn3)CC1)nc1ccc(Br)cc21 (stereo unspecified)	95
CC(C)(C)OC(=O)NCC(=O)O/N=C1\c2ccccc2-c2c1c(N1CCN(c3ccccn3)CC1)nc1ccc(Br)cc21	95

system: not listed separately; test: Half life in human blood serum by LC-MS analysis; type: ADME, cell-free, Plasma; conditions: not given; in short: as §2

Structure (SMILES)	half-life [h]
CC(=O)O/N=C1\c2ccccc2-c2c1c(-n1ccnc1)nc1ccc(Br)cc21	84
CCCCCCCCCC(=O)O/N=C1\c2ccccc2-c2c1c(-n1ccnc1)nc1ccc(Br)cc21	144
CC(C)(C)OC(=O)NC(Cc1cccc(F)c1)C(=O)O/N=C1\c2ccccc2-c2c1c(N1CCN(c3ccccn3)CC1)nc1ccc(Br)cc21 (stereo unspecified)	144
CC(C)(C)OC(=O)NCC(=O)O/N=C1\c2ccccc2-c2c1c(N1CCN(c3ccccn3)CC1)nc1ccc(Br)cc21	24

system: not listed separately; test: Half life in 10% aqueous ammonia buffer at pH 8 assessed as hydrolysis to 2-bromo-6-(1H-imidazol-1-yl)-7H-indeno[2,1-c]quinolin-7-one oxime at 37 degC by LC-MS analysis; type: physicochemical; conditions: not given; in short: as §3

Structure (SMILES)	half-life [h]
CC(=O)O/N=C1\c2ccccc2-c2c1c(-n1ccnc1)nc1ccc(Br)cc21	48
CCCCCCCCCC(=O)O/N=C1\c2ccccc2-c2c1c(-n1ccnc1)nc1ccc(Br)cc21	24
CC(C)(C)OC(=O)NC(Cc1cccc(F)c1)C(=O)O/N=C1\c2ccccc2-c2c1c(N1CCN(c3ccccn3)CC1)nc1ccc(Br)cc21 (stereo unspecified)	72
CC(C)(C)OC(=O)NCC(=O)O/N=C1\c2ccccc2-c2c1c(N1CCN(c3ccccn3)CC1)nc1ccc(Br)cc21	3.6

system: not listed separately; test: Octanol-water partition coefficient, log P of the compound at pH 7.4 at room temperature by UV spectrophotometric analysis; type: physicochemical; conditions: not given
In short: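 Shake-flask method at room temperature: 1-octanol and phosphate buffer (pH 7.4) were pre-saturated by shaking for 24 h. Compound at 10^-4 M in equal volumes of both phases was shaken vigorously for 1 h, left to stand 15 min, then centrifuged 10 min at 10,000 rpm. UV absorbance of each phase was read at 280 nm against blanks, and P was taken as the octanol/water absorbance ratio.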

Structure (SMILES)	logD
CC(=O)O/N=C1\c2ccccc2-c2c1c(-n1ccnc1)nc1ccc(Br)cc21	1.1
CCCCCCCCCC(=O)O/N=C1\c2ccccc2-c2c1c(-n1ccnc1)nc1ccc(Br)cc21	1.4
CC(C)(C)OC(=O)NC(Cc1cccc(F)c1)C(=O)O/N=C1\c2ccccc2-c2c1c(N1CCN(c3ccccn3)CC1)nc1ccc(Br)cc21 (stereo unspecified)	1.1
CC(C)(C)OC(=O)NCC(=O)O/N=C1\c2ccccc2-c2c1c(N1CCN(c3ccccn3)CC1)nc1ccc(Br)cc21	0.7

system: not listed separately; test: Selectivity index, ratio CC50 for human U937 cells to MIC for Mycobacterium tuberculosis H37Rv ATCC 27294; type: functional, U-937; conditions: not given

Structure (SMILES)	Selectivity Index
CC(=O)O/N=C1\c2ccccc2-c2c1c(-n1ccnc1)nc1ccc(Br)cc21	>71
CC(C)(C)OC(=O)NC(Cc1cccc(F)c1)C(=O)O/N=C1\c2ccccc2-c2c1c(N1CCN(c3ccccn3)CC1)nc1ccc(Br)cc21 (stereo unspecified)	>13
CC(C)(C)OC(=O)NCC(=O)O/N=C1\c2ccccc2-c2c1c(N1CCN(c3ccccn3)CC1)nc1ccc(Br)cc21	22
